Entries after “also recorded” stand apart in the source; their conditions may differ. Where no end group is shown, it is not given here.
Legend:
[1] = target: GC-C (GC-C-expressing T84 cell line) (Homo sapiens, UniProt P25092); test: T84 cell-based cyclic GMP bioassay
Summary of the method: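 Test peptide diluted into bioassay medium (1 mM IBMX, 137 mM NaCl, 5.4 mM KCl, 1.3 mM CaCl2, 1.0 mM MgSO4, 4.2 mM NaHCO3, phosphates, phenol red, 10 mM HEPES), pH readjusted to 7.0 if required, then applied to T84 cells for 30 min. Cells lysed; cyclic GMP measured by radioimmunoassay. Concentration-response data fitted with the log(agonist) vs response equation.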

[2] = system: anesthetized rats (male Sprague Dawley); test: Urinary sodium excretion; type: in vivo, rat
[3] = rat, mouse, and opossum forms; 37° C and neutral pH; cited from earlier work
kidney = conditions: cited from earlier work
[4] = system: chymotrypsin-like activity in the kidney; conditions: cited from earlier work
[5] = system: GC-C knockout mouse intestine; conditions: cited from earlier work
[6] = system: GC-C knockout mouse kidneys; conditions: cited from earlier work

GC-C (GC-C-expressing T84 cell line), sequence (P25092 24-1073): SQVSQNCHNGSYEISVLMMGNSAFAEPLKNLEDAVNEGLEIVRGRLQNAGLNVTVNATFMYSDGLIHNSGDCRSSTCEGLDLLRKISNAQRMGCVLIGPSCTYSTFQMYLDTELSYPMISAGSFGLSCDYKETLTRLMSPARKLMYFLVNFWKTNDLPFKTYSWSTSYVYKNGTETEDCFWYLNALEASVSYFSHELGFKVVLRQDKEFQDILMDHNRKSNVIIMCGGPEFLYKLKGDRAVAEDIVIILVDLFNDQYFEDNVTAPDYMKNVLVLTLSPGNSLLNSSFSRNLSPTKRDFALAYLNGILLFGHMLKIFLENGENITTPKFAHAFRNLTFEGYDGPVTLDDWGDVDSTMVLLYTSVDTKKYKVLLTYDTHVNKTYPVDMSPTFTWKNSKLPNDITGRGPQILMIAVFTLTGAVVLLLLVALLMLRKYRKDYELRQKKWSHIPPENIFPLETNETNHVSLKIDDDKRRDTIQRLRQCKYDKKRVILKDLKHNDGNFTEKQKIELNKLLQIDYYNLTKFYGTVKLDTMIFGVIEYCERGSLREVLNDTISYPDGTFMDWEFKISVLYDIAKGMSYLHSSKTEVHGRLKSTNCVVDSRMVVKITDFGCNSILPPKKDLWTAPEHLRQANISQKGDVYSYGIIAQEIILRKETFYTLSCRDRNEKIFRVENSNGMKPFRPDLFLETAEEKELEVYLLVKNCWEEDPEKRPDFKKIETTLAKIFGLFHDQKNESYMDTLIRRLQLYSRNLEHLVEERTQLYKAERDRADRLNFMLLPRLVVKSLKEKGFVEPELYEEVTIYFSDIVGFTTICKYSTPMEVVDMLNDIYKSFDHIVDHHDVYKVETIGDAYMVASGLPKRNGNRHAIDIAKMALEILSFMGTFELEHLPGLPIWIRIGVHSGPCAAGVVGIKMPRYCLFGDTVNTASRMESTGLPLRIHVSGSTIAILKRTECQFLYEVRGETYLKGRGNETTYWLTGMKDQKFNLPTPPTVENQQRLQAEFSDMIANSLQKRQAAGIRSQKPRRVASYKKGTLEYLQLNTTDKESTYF

For “CCELCCNPACTGCY (also: bicyclic or more (positions not given here)) [ST-core]”, the “EC50 for cyclic GMP stimulation relative to huUgnA (fold lower)” value ([1]; T84 cells, no reference or data printed) was “about 10 fold”, the “pharmacological profile of GC-C-mediated responses (rank order)” value ([1]; described as well-established) was “ST core > huUgnA >> huUgnB, with all three peptides acting as pure agonists” and the “natriuretic effect compared with huUgnA” value ([2]; iv infusion, cumulative 3 hour, Figure 6b, words) was “the maximal natriuresis elicited by ST-core was slightly less and the response was shifted to the right; also recorded: right-shifted, but otherwise quite similar to those evoked by huUgnA”. The “pharmacological profile of the renal responses (rank order)” value ([2]; rat, in vivo) was “huUgnB ≥ huUgnA ≈ ST core, with physiological antagonism by huUgnA at high concentration”.

In the case of “uroguanylin (NDDCELCVNVACTGCL; ends and bridges not checked; cysteine pairing not given here; UniProt Q16661 97-112, looked up) [Ugn]”, the “rate of interconversion of the two conformations” value [3] is given as 1–2 cycles per sec, the “natriuretic, kaliuretic, diuretic effect” value (kidney; every preparation that has been examined) is given as “natriuretic, kaliuretic, and diuretic in every preparation that has been examined” and the “natriuretic potency, Ugn versus Gn” value (kidney; words) is given as “a more potent natriuretic factor than Gn”.

For “guanylin (PGTCEICAYAACTGC; ends and bridges not checked; cysteine pairing not given here; UniProt Q02747 101-115, looked up) [Gn]”, the “rate of interconversion of the two conformations” value [3] is given as 1–2 cycles per sec, the “kaliuretic activity, Gn versus Ugn” value (kidney; words) is given as “more kaliuretic than Ugn” and the “susceptibility to proteolytic digestion” value ([4]; chymotrypsin-like activity in the kidney) is given as “susceptible to proteolytic digestion”. The detectability in urine [4] was “undetectable in urine”.

In the case of “rat Ugn: rat form of uroguanylin; A and B forms interconvert rapidly (TDECELCINVACTGC; not fully specified (bridges); ends and bridges not checked; UniProt P70668 92-106, looked up)”, the “secretory response from the intestine” value [5] is given as “only small, residual secretory responses” and the “natriuretic response from the kidneys” value [6] is given as “apparently full natriuretic responses”.

From publication PMC2729689 (Hypertension, 2009)
